The values that follow come from PMC9060905 (RSC Advances, 2019).

Where two headings read alike, the source gives them in different places. Ends that are not written are not given here.

The conditions of assay [1]: cited from earlier work.
The subject of assay [2] is ET-1 in vascular endothelial cells. Conditions: cited from earlier work.
A further assay relates to ACE. Conditions: cited from earlier work.
The target in another assay is T1, ACE (from rabbit lung) (Oryctolagus cuniculus, UniProt P12822).
T1 sequence (P12822 34-1310): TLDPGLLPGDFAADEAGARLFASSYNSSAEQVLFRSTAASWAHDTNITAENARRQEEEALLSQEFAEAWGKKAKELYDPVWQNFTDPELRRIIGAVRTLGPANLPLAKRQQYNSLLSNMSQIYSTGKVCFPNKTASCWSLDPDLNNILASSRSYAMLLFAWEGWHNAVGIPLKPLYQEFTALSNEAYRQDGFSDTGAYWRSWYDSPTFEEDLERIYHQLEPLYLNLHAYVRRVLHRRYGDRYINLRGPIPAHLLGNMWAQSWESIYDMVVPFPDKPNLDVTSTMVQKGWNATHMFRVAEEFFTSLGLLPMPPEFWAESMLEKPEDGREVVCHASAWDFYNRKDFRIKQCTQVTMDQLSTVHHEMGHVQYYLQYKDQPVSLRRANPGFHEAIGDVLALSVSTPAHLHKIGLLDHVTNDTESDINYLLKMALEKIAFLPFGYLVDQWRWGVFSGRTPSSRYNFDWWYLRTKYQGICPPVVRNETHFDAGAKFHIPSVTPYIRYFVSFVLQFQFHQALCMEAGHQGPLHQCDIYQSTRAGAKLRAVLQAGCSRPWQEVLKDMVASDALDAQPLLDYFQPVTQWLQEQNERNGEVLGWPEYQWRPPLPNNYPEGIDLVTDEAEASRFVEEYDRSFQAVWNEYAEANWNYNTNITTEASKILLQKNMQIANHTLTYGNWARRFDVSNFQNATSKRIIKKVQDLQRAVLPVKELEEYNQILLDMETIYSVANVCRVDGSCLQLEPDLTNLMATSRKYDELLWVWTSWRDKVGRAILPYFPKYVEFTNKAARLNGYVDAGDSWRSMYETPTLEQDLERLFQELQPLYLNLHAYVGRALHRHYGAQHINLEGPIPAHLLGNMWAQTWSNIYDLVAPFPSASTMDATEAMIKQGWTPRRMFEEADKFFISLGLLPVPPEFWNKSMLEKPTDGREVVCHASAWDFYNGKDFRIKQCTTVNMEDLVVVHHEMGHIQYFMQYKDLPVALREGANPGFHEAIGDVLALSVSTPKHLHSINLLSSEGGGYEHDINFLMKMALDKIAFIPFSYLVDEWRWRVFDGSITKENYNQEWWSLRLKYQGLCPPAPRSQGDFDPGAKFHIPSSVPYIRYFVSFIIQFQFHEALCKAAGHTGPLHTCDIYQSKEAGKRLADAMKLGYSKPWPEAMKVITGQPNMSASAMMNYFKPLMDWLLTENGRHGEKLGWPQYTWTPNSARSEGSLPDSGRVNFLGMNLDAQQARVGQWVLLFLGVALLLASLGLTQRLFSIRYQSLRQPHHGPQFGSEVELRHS
Kind of assay: ACE-inhibitory activity. It is filed as biochemical. In a few lines: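 Rabbit-lung ACE with HHL substrate. Hippuric acid is extracted into ethyl acetate (vortex 5 s, 14100g for 5 min). The upper organic phase is dried in a vacuum oven at 80 °C for 1 h, redissolved in distilled water, and read at 228 nm. Experiments repeated at least three times; mean values used.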

Consider Leu-Ala-Arg-Leu, for which the “Fe2+ chelating ability” value in assay [1] (at 0.1 mg mL^-1, tilapia gelatin peptide) was 46.53%. For Val-Phe-Tyr, the “Effect on ET-1 expression in vascular endothelial cells” value (“Effect on ET-1 expression” below) in assay [2] was “inhibiting the expression of ET-1”.

Consider EVSQGRP, for which the ACE inhibition pattern entry in the assay with ACE is “mixed-mode inhibition patterns”. For the substance Val-Ile-Glu-Pro-Arg, the “Effect on ET-1 expression” value in assay [2] is “inhibiting the expression of ET-1”. On ACE (from rabbit lung), “KAQYPYV [KAQYPYV, Lys-Ala-Gln-Tyr-Pro-Tyr-Val]” showed an IC50 of 37.1 µM. On to YYIVS, for which the “Fe2+ chelating ability” value in assay [1] (at 3 mg mL^-1, sweet potato protein peptide) is given as 59.74%. Val-Val-Leu-Tyr-Lys [VVLYK]: in the assay on ACE, the ACE inhibition pattern entry is given as “mixed-mode inhibition patterns”. Besides, the “Effect on ET-1 expression” value in assay [2] is given as “inhibiting the expression of ET-1”. On to SAAVGSP, for which the ACE inhibition pattern result in the assay on ACE was “mixed-mode inhibition patterns”.

By IC50 is commonly meant the concentration at which inhibition is half-maximal. The low end stands for greater potency in that assay, the high end for weaker potency in that assay.
